This note sets out measurements from ChEMBL document CHEMBL3797186, “Single Residue Substitutions That Confer Voltage-Gated Sodium Ion Channel Subtype Selectivity in the NaV1.7 Inhibitory Peptide GpTx-1” (J Med Chem, 2016).

Each structure is given as a SMILES string. pIC50: −log10 of the molar value. Positions of bridges follow the written chain, without caps; N, C: chain ends. Residues, ends and D or L forms follow the SMILES beside them.

For one assay, the target named is Sodium channel protein type 5 subunit alpha (Homo sapiens, UniProt Q14524). Nature of the assay: Inhibition of human Nav1.5 expressed in HEK293 cells assessed as inward peak current by ion-works quattro patch clamp electrophysiology method. The format is cell-based.
Sequence of Sodium channel protein type 5 subunit alpha (Q14524 whole entry): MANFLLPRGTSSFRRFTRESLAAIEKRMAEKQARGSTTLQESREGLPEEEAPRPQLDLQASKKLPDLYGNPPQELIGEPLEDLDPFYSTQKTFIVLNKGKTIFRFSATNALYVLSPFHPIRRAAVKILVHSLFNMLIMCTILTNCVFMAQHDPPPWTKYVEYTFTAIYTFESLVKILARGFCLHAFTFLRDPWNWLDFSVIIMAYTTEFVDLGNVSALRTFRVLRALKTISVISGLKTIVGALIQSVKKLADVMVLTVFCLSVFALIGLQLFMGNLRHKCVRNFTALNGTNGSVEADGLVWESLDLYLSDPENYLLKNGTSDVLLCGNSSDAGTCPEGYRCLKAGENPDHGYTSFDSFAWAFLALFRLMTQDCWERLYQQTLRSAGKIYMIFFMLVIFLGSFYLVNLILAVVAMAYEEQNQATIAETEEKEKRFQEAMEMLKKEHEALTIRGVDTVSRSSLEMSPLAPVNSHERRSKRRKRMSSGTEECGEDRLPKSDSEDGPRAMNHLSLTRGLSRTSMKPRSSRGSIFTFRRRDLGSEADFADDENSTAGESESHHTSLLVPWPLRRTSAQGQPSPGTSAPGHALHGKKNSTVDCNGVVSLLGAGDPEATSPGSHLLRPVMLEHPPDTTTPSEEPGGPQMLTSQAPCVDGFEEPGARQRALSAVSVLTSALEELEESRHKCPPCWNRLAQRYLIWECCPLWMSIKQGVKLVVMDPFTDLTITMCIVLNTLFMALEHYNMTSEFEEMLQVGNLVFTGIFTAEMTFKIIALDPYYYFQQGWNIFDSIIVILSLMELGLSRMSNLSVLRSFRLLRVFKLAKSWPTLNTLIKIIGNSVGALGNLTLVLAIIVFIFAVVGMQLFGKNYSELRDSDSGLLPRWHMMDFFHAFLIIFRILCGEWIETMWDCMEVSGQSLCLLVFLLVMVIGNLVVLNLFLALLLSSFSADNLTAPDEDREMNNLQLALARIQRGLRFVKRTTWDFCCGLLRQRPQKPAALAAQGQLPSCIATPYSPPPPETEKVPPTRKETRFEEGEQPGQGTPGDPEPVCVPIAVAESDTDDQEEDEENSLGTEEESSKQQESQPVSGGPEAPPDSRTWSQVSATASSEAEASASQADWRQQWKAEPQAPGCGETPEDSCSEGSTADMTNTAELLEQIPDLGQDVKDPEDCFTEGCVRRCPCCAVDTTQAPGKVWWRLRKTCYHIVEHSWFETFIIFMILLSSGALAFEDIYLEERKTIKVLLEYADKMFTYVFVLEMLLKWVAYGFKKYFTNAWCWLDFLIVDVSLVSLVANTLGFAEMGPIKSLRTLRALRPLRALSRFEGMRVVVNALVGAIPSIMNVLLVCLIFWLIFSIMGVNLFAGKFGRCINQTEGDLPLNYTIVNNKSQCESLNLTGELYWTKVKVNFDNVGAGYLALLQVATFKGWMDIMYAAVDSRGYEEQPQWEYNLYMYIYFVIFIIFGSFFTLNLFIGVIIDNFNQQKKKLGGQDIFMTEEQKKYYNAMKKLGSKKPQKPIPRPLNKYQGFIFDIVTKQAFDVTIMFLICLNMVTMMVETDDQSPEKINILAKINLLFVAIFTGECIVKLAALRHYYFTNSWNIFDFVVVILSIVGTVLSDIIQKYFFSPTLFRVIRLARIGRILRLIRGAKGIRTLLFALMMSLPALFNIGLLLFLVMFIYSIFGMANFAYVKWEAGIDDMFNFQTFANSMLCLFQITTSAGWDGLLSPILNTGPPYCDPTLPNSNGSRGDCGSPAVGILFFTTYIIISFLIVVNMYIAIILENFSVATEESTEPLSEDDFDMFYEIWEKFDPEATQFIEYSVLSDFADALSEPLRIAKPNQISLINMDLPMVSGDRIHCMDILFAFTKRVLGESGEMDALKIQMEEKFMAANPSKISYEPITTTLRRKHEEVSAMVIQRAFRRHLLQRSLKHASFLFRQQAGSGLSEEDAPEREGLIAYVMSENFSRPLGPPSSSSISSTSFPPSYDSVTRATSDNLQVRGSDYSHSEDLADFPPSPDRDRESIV
Conditions: not given
The gist of the method: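 Stable HEK293 line expressing human NaV1.5, recorded by population patch clamp on the IonWorks Quattro.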
Background: Patch clamp records ionic current or voltage across a cell membrane.
In general, pIC50 refers to the negative decadic logarithm of the IC50, by convention in mol/L. Turning to `CSCC[C@@H]1NC(=O)[C@H](Cc2ccccc2)NC(=O)CNC(=O)[C@H](CC(C)C)NC(=O)[C@@H](NC(=O)[C@@H](N)CC(=O)O)CSSC[C@@H]2NC(=O)[C@@H]3CSSC[C@@H](C(=O)N[C@@H](CCCCN)C(=O)N[C@@H](Cc4ccc(O)cc4)C(=O)N[C@H](C(=O)N[C@@H](Cc4ccccc4)C(N)=O)C(C)C)NC(=O)[C@H](Cc4c[nH]c5ccccc45)NC(=O)[C@H](CCCCN)NC(=O)[C@H](Cc4cnc[nH]4)NC(=O)[C@H]([C@@H](C)O)NC(=O)[C@H](CCCNC(=N)N)NC(=O)[C@H](CO)NC(=O)[C@H](CSSC[C@H](NC(=O)[C@H](CCCCN)NC(=O)[C@H](CCCNC(=N)N)NC1=O)C(=O)N[C@@H](Cc1ccc(O)cc1)C(=O)N1CCC[C@H]1C(=O)N[C@@H](CC(=O)O)C(=O)N[C@@H](CC(N)=O)C(=O)N[C@@H](CC(=O)O)C(=O)N[C@@H](CCCCN)C(=O)N3)NC(=O)[C@H](C(C)C)NC(=O)[C@H](CC(C)C)NC(=O)[C@H](CC(N)=O)NC(=O)[C@@H]1CCCN1C(=O)[C@H](CCCNC(=N)N)NC2=O` (H-DCLGFMRKCYPDNDKCCRPNLVCSRTHKWCKYVF-NH2; disulfide 2-17, 9-23, 16-30), the pIC50 was < 5.30.

As to `CC[C@H](C)[C@@H]1NC(=O)[C@@H]2CSSC[C@@H]3NC(=O)[C@H](C(C)C)NC(=O)[C@H](CC(C)C)NC(=O)[C@H](CC(N)=O)NC(=O)[C@@H]4CCCN4C(=O)[C@H](CCCNC(=N)N)NC(=O)[C@H](CSSC[C@H](NC(=O)[C@@H](N)CC(=O)O)C(=O)N[C@@H](CC(C)C)C(=O)NCC(=O)N[C@@H](CCCNC(=N)N)C(=O)N[C@@H](CCSC)C(=O)N[C@@H](CCCNC(=N)N)C(=O)N[C@@H](CCCCN)C(=O)N2)NC(=O)[C@H](CSSC[C@@H](C(=O)N[C@@H](CCCCN)C(=O)N[C@@H](Cc2ccc(O)cc2)C(=O)N[C@H](C(=O)N[C@@H](Cc2ccccc2)C(N)=O)C(C)C)NC(=O)[C@H](Cc2c[nH]c4ccccc24)NC(=O)[C@H](CCCCN)NC(=O)[C@H](Cc2cnc[nH]2)NC(=O)[C@H]([C@@H](C)O)NC(=O)[C@H](CCCNC(=N)N)NC(=O)[C@H](CO)NC3=O)NC(=O)[C@H](CCCCN)NC(=O)[C@H](CC(=O)O)NC(=O)[C@H](CC(N)=O)NC(=O)[C@H](CC(=O)O)NC(=O)[C@@H]2CCCN2C1=O` (H-DCLGRMRKCIPDNDKCCRPNLVCSRTHKWCKYVF-NH2; disulfide 2-17, 9-23, 16-30), the pIC50 is < 5.30.

Take `CC[C@H](C)[C@@H]1NC(=O)[C@@H]2CSSC[C@@H]3NC(=O)[C@H](C(C)C)NC(=O)[C@H](CC(C)C)NC(=O)[C@H](CC(N)=O)NC(=O)[C@@H]4CCCN4C(=O)[C@H](CCCNC(=N)N)NC(=O)[C@H](CSSC[C@H](NC(=O)[C@@H](N)CC(=O)O)C(=O)N[C@@H](CC(C)C)C(=O)N[C@@H](Cc4c[nH]c5ccccc45)C(=O)N[C@@H](Cc4ccccc4)C(=O)N[C@@H](CCSC)C(=O)N[C@@H](CCCNC(=N)N)C(=O)N[C@@H](CCCCN)C(=O)N2)NC(=O)[C@H](CSSC[C@@H](C(=O)N[C@@H](CCCCN)C(=O)N[C@@H](Cc2ccc(O)cc2)C(=O)N[C@H](C(=O)N[C@@H](Cc2ccccc2)C(N)=O)C(C)C)NC(=O)[C@H](Cc2c[nH]c4ccccc24)NC(=O)[C@H](CCCCN)NC(=O)[C@H](Cc2cnc[nH]2)NC(=O)[C@H]([C@@H](C)O)NC(=O)[C@H](CCCNC(=N)N)NC(=O)[C@H](CO)NC3=O)NC(=O)[C@H](CCCCN)NC(=O)[C@H](CC(=O)O)NC(=O)[C@H](CC(N)=O)NC(=O)[C@H](CC(=O)O)NC(=O)[C@@H]2CCCN2C1=O` (H-DCLWFMRKCIPDNDKCCRPNLVCSRTHKWCKYVF-NH2; disulfide 2-17, 9-23, 16-30): the pIC50 was < 5.30.

For the compound `CC[C@H](C)[C@@H]1NC(=O)[C@@H]2CSSC[C@@H]3NC(=O)[C@H](C(C)C)NC(=O)[C@H](CC(C)C)NC(=O)[C@H](CC(N)=O)NC(=O)[C@@H]4CCCN4C(=O)[C@H](CCCNC(=N)N)NC(=O)[C@H](CSSC[C@H](NC(=O)[C@@H](N)CC(=O)O)C(=O)N[C@@H](CCCNC(=N)N)C(=O)NCC(=O)N[C@@H](Cc4ccccc4)C(=O)N[C@@H](CCSC)C(=O)N[C@@H](CCCNC(=N)N)C(=O)N[C@@H](CCCCN)C(=O)N2)NC(=O)[C@H](CSSC[C@@H](C(=O)N[C@@H](CCCCN)C(=O)N[C@@H](Cc2ccc(O)cc2)C(=O)N[C@H](C(=O)N[C@@H](Cc2ccccc2)C(N)=O)C(C)C)NC(=O)[C@H](Cc2c[nH]c4ccccc24)NC(=O)[C@H](CCCCN)NC(=O)[C@H](Cc2cnc[nH]2)NC(=O)[C@H]([C@@H](C)O)NC(=O)[C@H](CCCNC(=N)N)NC(=O)[C@H](CO)NC3=O)NC(=O)[C@H](CCCCN)NC(=O)[C@H](CC(=O)O)NC(=O)[C@H](CC(N)=O)NC(=O)[C@H](CC(=O)O)NC(=O)[C@@H]2CCCN2C1=O` (H-DCRGFMRKCIPDNDKCCRPNLVCSRTHKWCKYVF-NH2; disulfide 2-17, 9-23, 16-30), the pIC50 is < 5.30.

`CC[C@H](C)[C@@H]1NC(=O)[C@@H]2CSSC[C@@H]3NC(=O)[C@H](C(C)C)NC(=O)[C@H](CC(C)C)NC(=O)[C@H](CC(N)=O)NC(=O)[C@@H]4CCCN4C(=O)[C@H](CCCNC(=N)N)NC(=O)[C@H](CSSC[C@H](NC(=O)[C@@H](N)CCC(=O)O)C(=O)N[C@@H](CC(C)C)C(=O)NCC(=O)N[C@@H](Cc4ccccc4)C(=O)N[C@@H](CCSC)C(=O)N[C@@H](CCCNC(=N)N)C(=O)N[C@@H](CCCCN)C(=O)N2)NC(=O)[C@H](CSSC[C@@H](C(=O)N[C@@H](CCCCN)C(=O)N[C@@H](Cc2ccc(O)cc2)C(=O)N[C@H](C(=O)N[C@@H](Cc2ccccc2)C(N)=O)C(C)C)NC(=O)[C@H](Cc2c[nH]c4ccccc24)NC(=O)[C@H](CCCCN)NC(=O)[C@H](Cc2cnc[nH]2)NC(=O)[C@H]([C@@H](C)O)NC(=O)[C@H](CCCNC(=N)N)NC(=O)[C@H](CO)NC3=O)NC(=O)[C@H](CCCCN)NC(=O)[C@H](CC(=O)O)NC(=O)[C@H](CC(N)=O)NC(=O)[C@H](CC(=O)O)NC(=O)[C@@H]2CCCN2C1=O` (H-ECLGFMRKCIPDNDKCCRPNLVCSRTHKWCKYVF-NH2; disulfide 2-17, 9-23, 16-30): the pIC50 is < 5.30.

Turning to `CC[C@H](C)[C@@H]1NC(=O)[C@@H]2CSSC[C@@H]3NC(=O)[C@H](C(C)C)NC(=O)[C@H](CC(C)C)NC(=O)[C@H](CC(N)=O)NC(=O)[C@@H]4CCCN4C(=O)[C@H](CCCNC(=N)N)NC(=O)[C@H](CSSC[C@H](NC(=O)[C@@H](N)CCCCN)C(=O)N[C@@H](CC(C)C)C(=O)NCC(=O)N[C@@H](Cc4ccccc4)C(=O)N[C@@H](CCSC)C(=O)N[C@@H](CCCNC(=N)N)C(=O)N[C@@H](CCCCN)C(=O)N2)NC(=O)[C@H](CSSC[C@@H](C(=O)N[C@@H](CCCCN)C(=O)N[C@@H](Cc2ccc(O)cc2)C(=O)N[C@H](C(=O)N[C@@H](Cc2ccccc2)C(N)=O)C(C)C)NC(=O)[C@H](Cc2c[nH]c4ccccc24)NC(=O)[C@H](CCCCN)NC(=O)[C@H](Cc2cnc[nH]2)NC(=O)[C@H]([C@@H](C)O)NC(=O)[C@H](CCCNC(=N)N)NC(=O)[C@H](CO)NC3=O)NC(=O)[C@H](CCCCN)NC(=O)[C@H](CC(=O)O)NC(=O)[C@H](CC(N)=O)NC(=O)[C@H](CC(=O)O)NC(=O)[C@@H]2CCCN2C1=O` (H-KCLGFMRKCIPDNDKCCRPNLVCSRTHKWCKYVF-NH2; disulfide 2-17, 9-23, 16-30), the pIC50 was < 5.30.

On to `CC[C@H](C)[C@@H]1NC(=O)[C@@H]2CSSC[C@@H]3NC(=O)[C@H](C(C)C)NC(=O)[C@H](CC(C)C)NC(=O)[C@H](CC(N)=O)NC(=O)[C@@H]4CCCN4C(=O)[C@H](CCCNC(=N)N)NC(=O)[C@H](CSSC[C@H](NC(=O)[C@@H](N)CCCNC(=N)N)C(=O)N[C@@H](CC(C)C)C(=O)NCC(=O)N[C@@H](Cc4ccccc4)C(=O)N[C@@H](CCSC)C(=O)N[C@@H](CCCNC(=N)N)C(=O)N[C@@H](CCCCN)C(=O)N2)NC(=O)[C@H](CSSC[C@@H](C(=O)N[C@@H](CCCCN)C(=O)N[C@@H](Cc2ccc(O)cc2)C(=O)N[C@H](C(=O)N[C@@H](Cc2ccccc2)C(N)=O)C(C)C)NC(=O)[C@H](Cc2c[nH]c4ccccc24)NC(=O)[C@H](CCCCN)NC(=O)[C@H](Cc2cnc[nH]2)NC(=O)[C@H]([C@@H](C)O)NC(=O)[C@H](CCCNC(=N)N)NC(=O)[C@H](CO)NC3=O)NC(=O)[C@H](CCCCN)NC(=O)[C@H](CC(=O)O)NC(=O)[C@H](CC(N)=O)NC(=O)[C@H](CC(=O)O)NC(=O)[C@@H]2CCCN2C1=O` (H-RCLGFMRKCIPDNDKCCRPNLVCSRTHKWCKYVF-NH2; disulfide 2-17, 9-23, 16-30), for which the pIC50 was < 5.30.

Staying with this assay, now noted: hek293.
On to `CC[C@H](C)[C@@H]1NC(=O)[C@@H]2CSSC[C@@H]3NC(=O)[C@H](C(C)C)NC(=O)[C@H](CC(C)C)NC(=O)[C@H](CC(N)=O)NC(=O)[C@@H]4CCCN4C(=O)[C@H](CCCNC(=N)N)NC(=O)[C@H](CSSC[C@H](NC(=O)[C@@H](N)CC(=O)O)C(=O)N[C@@H](CC(C)C)C(=O)NCC(=O)N[C@@H](Cc4ccccc4)C(=O)N[C@@H](CCSC)C(=O)N[C@@H](CCCNC(=N)N)C(=O)N[C@@H](CCCCN)C(=O)N2)NC(=O)[C@H](CSSC[C@@H](C(=O)N[C@@H](CCCCN)C(=O)N[C@@H](Cc2ccc(O)cc2)C(=O)N[C@H](C(=O)N[C@@H](Cc2ccccc2)C(=O)O)C(C)C)NC(=O)[C@H](Cc2c[nH]c4ccccc24)NC(=O)[C@H](CCCCN)NC(=O)[C@H](Cc2cnc[nH]2)NC(=O)[C@H]([C@@H](C)O)NC(=O)[C@H](CCCNC(=N)N)NC(=O)[C@H](CO)NC3=O)NC(=O)[C@H](CCCCN)NC(=O)[C@H](CC(=O)O)NC(=O)[C@H](CC(N)=O)NC(=O)[C@H](CC(=O)O)NC(=O)[C@@H]2CCCN2C1=O` (stereo in doubt; 158), for which the pIC50 is < 5.30.
